{"data": "Assay results of several laboratories", "KDM1A": "Lysine-specific histone demethylase 1A (KDM1A, Homo sapiens, UniProt O60341)", "BRD3 BD1": "Bromodomain-containing protein 3, BD1 (BRD3, Homo sapiens, UniProt Q15059)", "ATAD2B": "ATPase family AAA domain-containing protein 2B (ATAD2B, Homo sapiens, UniProt Q9ULI0)", "PDE5A": "cGMP-specific 3',5'-cyclic phosphodiesterase (PDE5A, Homo sapiens, UniProt O76074)", "note": "Compare with care: the assays were run in different laboratories."}
{"SMILES": "O=C(O)c1ccc(CN2CCC(CN[C@@H]3C[C@H]3c3ccccc3)CC2)cc1", "target": "KDM1A", "assay": "enzyme activity, inhibitor", "endpoint": "KI (inactivation)", "result": "2140 nM"}
{"SMILES": "Oc1ccc(-c2nc(-c3ccncc3)c(-c3ccc(F)cc3)[nH]2)cc1", "target": "BRD3 BD1", "assay": "thermal stability, DSF", "conditions": "10 µM", "endpoint": "ΔTm", "result": "0.72 °C"}
{"SMILES": "CN1CCN(C(=O)[C@H](CCCN[C@@H]2C[C@H]2c2ccc(F)cc2)NC(=O)c2ccc(-n3ccnn3)cc2)CC1", "target": "KDM1A", "assay": "enzyme activity, inhibitor", "endpoint": "KI (inactivation)", "result": "1190 nM"}
{"SMILES": "COc1cc2c(NC3CCN(C(C)C)CC3)nc(C3CCCCC3)nc2cc1OCCCN1CCCC1", "target": "Histone-lysine N-methyltransferase EHMT1 (EHMT1, Homo sapiens, UniProt Q9H9B1)", "assay": "thermal stability, DSF", "conditions": "100 µM", "endpoint": "ΔTm", "result": "8 °C"}
{"SMILES": "Cc1cnc(Nc2ccc(OCCN3CCCC3)cc2)nc1Nc1cccc(S(=O)(=O)NC(C)(C)C)c1", "target": "ATAD2B", "assay": "thermal stability, DSF", "conditions": "10 µM", "endpoint": "ΔTm", "result": "-0.06 °C"}
{"SMILES": "COc1ccc([C@H]2c3[nH]c4ccccc4c3C[C@@H]3C(=O)N(C(C)(C)C)C(=O)N23)cc1OC", "target": "PDE5A", "assay": "enzyme activity, inhibitor, FP", "conditions": "50 µM", "endpoint": "inhibition", "result": "52%"}
{"SMILES": "C[S+]([O-])c1ccc(-c2nc(-c3ccncc3)c(-c3ccc(F)cc3)[nH]2)cc1 (stereo not drawn)", "target": "BRD3 BD1", "assay": "thermal stability, DSF", "conditions": "10 µM", "endpoint": "ΔTm", "result": "1.43 °C"}
{"SMILES": "Cc1cc2c(cc1N1C(=O)c3cccc4c(Cl)ccc(c34)C1=O)n(C)c(=O)n2C", "target": "SP140L (Homo sapiens, UniProt Q9H930)", "assay": "thermal stability, DSF", "conditions": "10 µM", "endpoint": "ΔTm", "result": "-1.4 °C"}
{"SMILES": "COC(=O)[C@@H]1Cc2c([nH]c3ccccc23)[C@H](c2ccc(OC)c(OC)c2)N1C(=O)CCl", "target": "PDE5A", "assay": "enzyme activity, inhibitor, FP", "conditions": "50 µM", "endpoint": "inhibition", "result": "48%"}
{"SMILES": "NS(=O)(=O)c1ccc(Nc2nc(-c3ccc(F)cc3)c3ccccc3n2)cc1", "target": "ATAD2B", "assay": "binding, competition with immobilised ligand", "conditions": "1 µM", "endpoint": "remaining binding", "result": "76%"}
{"SMILES": "CC(=O)N[C@H](C(=O)N[C@H](C(=O)N[C@@H](Cc1ccccc1)C(=O)N[C@H](C(=O)N[C@@H](CO)C(=O)N[C@@H](Cc1c[nH]c2ccccc12)C(=O)N[C@@H](CCC(=O)O)C(=O)N[C@@H](CCC(=O)O)C(=O)N[C@@H](Cc1ccc(O)cc1)C(=O)N[C@@H](CC(C)C)C(=O)N[C@@H](CC(=O)O)C(=O)N[C@@H](Cc1c[nH]c2ccccc12)C(=O)N[C@H](C(N)=O)C(C)C)[C@@H](C)O)C(C)C)[C@@H](C)O", "target": "Proprotein convertase subtilisin/kexin type 9 (PCSK9, Homo sapiens, UniProt Q8NBP7)", "assay": "binding, SPR", "endpoint": "koff", "result": "0.173 s⁻¹"}
{"SMILES": "Nc1ncnc2occ(-c3ccc(NC(=O)Nc4cc(C(F)(F)F)ccc4F)cc3)c12", "target": "Cyclin-dependent kinase 15 (CDK15, Homo sapiens, UniProt Q96Q40)", "assay": "cell-free assay, inhibitor", "conditions": "20 µM", "endpoint": "remaining signal", "result": "1.1%"}
